Data on 16 compounds can be found in ChEMBL document CHEMBL3861977, “Effects of Oleanane-Type Triterpene Saponins from the Leaves of Eleutherococcus senticosus in an Axonal Outgrowth Assay” (J Nat Prod, 2016).

Activity calls are given as the source filed them. The calls are words filed in the database; no cut-off is given here.

In the assay the test system is Cortical neurone. The assay is described as follows: Inhibition of amyloid beta (25 to 35)-induced neuronal degeneration in ddY mouse embryo cortical neurons assessed as restoration of axonal outgrowth by measuring length of phosphorylated neurofilament-H-positive neurites at 10 uM treated 3 days post amyloid beta (25 to 35) stimulation measured after 4 days by fluorescent microscopic analysis. Format: functional. The gist of the method:
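Cortical neurons from E14 ddY mouse embryos, plated on poly-D-lysine (5 μg/mL) in neurobasal medium with 12% horse serum, switched to 2% B-27 medium 3−12 h later, 37 °C, 10% CO2. Day 3: 10 μM Aβ25−35 (pre-aggregated 4 days at 37 °C) for 3 days. Then Aβ removed; 10 μM isolate, 0.1% DMSO vehicle or NGF 10 ng/mL for 4 days. Fixed in 4% PFA, stained for pNF-H and DAPI, pNF-H-positive neurite length measured; 10−79 photos per treatment, Dunnett's test.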
Consider `CC(=O)OC[C@H]1O[C@@H](OC[C@H]2O[C@@H](OC(=O)[C@]34CCC(C)(C)C[C@H]3C3=CC[C@@H]5[C@@]6(C)CC[C@H](O[C@@H]7OC[C@H](O)[C@H](O)[C@H]7O[C@@H]7O[C@@H](C)[C@H](O)[C@@H](O)[C@H]7O)C(C)(C)[C@@H]6CC[C@@]5(C)[C@]3(C)CC4)[C@H](O)[C@@H](O)[C@@H]2O)[C@H](O)[C@@H](O)[C@@H]1O[C@@H]1O[C@@H](C)[C@H](O)[C@@H](O)[C@H]1O`, for which the inhibition result is “Active”. The entry for `C=C1CC[C@]2(C(=O)O[C@@H]3O[C@H](CO[C@@H]4O[C@H](CO)[C@@H](O[C@@H]5O[C@@H](C)[C@H](O)[C@@H](O)[C@H]5O)[C@H](O)[C@H]4O)[C@@H](O)[C@H](O)[C@H]3O)CC[C@]3(C)C(=CC[C@@H]4[C@@]5(C)CC[C@H](O[C@@H]6OC[C@H](O)[C@H](O)[C@H]6O[C@@H]6O[C@@H](C)[C@H](O)[C@@H](O)[C@H]6O)C(C)(C)[C@@H]5CC[C@]43C)[C@@H]2C1` is “Active”; for `C[C@@H]1O[C@@H](O[C@H]2[C@H](O[C@H]3CC[C@]4(C)[C@H]5CC=C6[C@@H]7C[C@](C)(C=O)CC[C@]7(C(=O)O[C@@H]7O[C@H](CO[C@@H]8O[C@H](CO)[C@@H](O[C@@H]9O[C@@H](C)[C@H](O)[C@@H](O)[C@H]9O)[C@H](O)[C@H]8O)[C@@H](O)[C@H](O)[C@H]7O)CC[C@@]6(C)[C@]5(C)CC[C@H]4C3(C)C)OC[C@H](O)[C@@H]2O)[C@H](O)[C@H](O)[C@H]1O` it is “Active”. The entry for `CC(=O)OC[C@H]1O[C@@H](OC[C@H]2O[C@@H](OC(=O)[C@]34CC[C@@](C)(C(=O)O)C[C@H]3C3=CC[C@@H]5[C@@]6(C)CC[C@H](O[C@@H]7OC[C@H](O)[C@H](O)[C@H]7O[C@@H]7O[C@@H](C)[C@H](O)[C@@H](O)[C@H]7O)C(C)(C)[C@@H]6CC[C@@]5(C)[C@]3(C)CC4)[C@H](O)[C@@H](O)[C@@H]2O)[C@H](O)[C@@H](O)[C@@H]1O[C@@H]1O[C@@H](C)[C@H](O)[C@@H](O)[C@H]1O` is “Active”; for `C[C@@H]1O[C@@H](O[C@H]2[C@H](O)[C@@H](O)[C@H](OC[C@H]3O[C@@H](OC(=O)[C@]45CCC(C)(C)C[C@H]4C4=CC[C@@H]6[C@@]7(C)CC[C@H](O[C@@H]8OC[C@H](O)[C@H](O)[C@H]8O)C(C)(C)[C@@H]7CC[C@@]6(C)[C@]4(C)CC5)[C@H](O)[C@@H](O)[C@@H]3O)O[C@@H]2CO)[C@H](O)[C@H](O)[C@H]1O` it is “Active”. For `CC(=O)OC[C@H]1O[C@@H](OC[C@H]2O[C@@H](OC(=O)[C@]34CC[C@@](C)(CO)C[C@H]3C3=CC[C@@H]5[C@@]6(C)CC[C@H](O[C@@H]7OC[C@H](O)[C@H](O)[C@H]7O[C@@H]7O[C@@H](C)[C@H](O)[C@@H](O)[C@H]7O)C(C)(C)[C@@H]6CC[C@@]5(C)[C@]3(C)CC4)[C@H](O)[C@@H](O)[C@@H]2O)[C@H](O)[C@@H](O)[C@@H]1O[C@@H]1O[C@@H](C)[C@H](O)[C@@H](O)[C@H]1O`, the inhibition entry is “Active”. With `CC(=O)OC[C@H]1O[C@@H](OC[C@H]2O[C@@H](OC(=O)[C@]34CCC(C)(C)C[C@H]3C3=CC[C@@H]5[C@@]6(C)CC[C@H](O[C@@H]7OC[C@H](O)[C@H](O)[C@H]7O[C@@H]7O[C@H](CO)[C@@H](O)[C@H](O)[C@H]7O)C(C)(C)[C@@H]6CC[C@@]5(C)[C@]3(C)CC4)[C@H](O)[C@@H](O)[C@@H]2O)[C@H](O)[C@@H](O)[C@@H]1O[C@@H]1O[C@@H](C)[C@H](O)[C@@H](O)[C@H]1O`, the inhibition result is “Active”. Consider `C[C@@H]1O[C@@H](O[C@H]2[C@H](O[C@H]3CC[C@]4(C)[C@H]5CC=C6[C@@H]7CC(C)(C)CC[C@]7(C(=O)O[C@@H]7O[C@H](CO[C@@H]8O[C@H](CO)[C@@H](O[C@@H]9O[C@@H](C)[C@H](O)[C@@H](O)[C@H]9O)[C@H](O)[C@H]8O)[C@@H](O)[C@H](O)[C@H]7O)CC[C@@]6(C)[C@]5(C)CC[C@H]4C3(C)C)OC[C@H](O)[C@@H]2O)[C@H](O)[C@H](O)[C@H]1O`, for which the inhibition result is “Active”.

As to `CC(=O)OC[C@H]1O[C@@H](OC[C@H]2O[C@@H](OC(=O)[C@]34CC[C@@](C)(C(=O)O)C[C@H]3C3=CC[C@@H]5[C@@]6(C)CC[C@H](O[C@@H]7OC[C@H](O)[C@H](O)[C@H]7O)C(C)(C)[C@@H]6CC[C@@]5(C)[C@]3(C)CC4)[C@H](O)[C@@H](O)[C@@H]2O)[C@H](O)[C@@H](O)[C@@H]1O[C@@H]1O[C@@H](C)[C@H](O)[C@@H](O)[C@H]1O`, the inhibition entry was “Active”. The entry for `C=C1CC[C@]2(C(=O)O[C@@H]3O[C@H](CO[C@@H]4O[C@H](COC(C)=O)[C@@H](O[C@@H]5O[C@@H](C)[C@H](O)[C@@H](O)[C@H]5O)[C@H](O)[C@H]4O)[C@@H](O)[C@H](O)[C@H]3O)CC[C@]3(C)C(=CC[C@@H]4[C@@]5(C)CC[C@H](O[C@@H]6OC[C@H](O)[C@H](O)[C@H]6O)C(C)(C)[C@@H]5CC[C@]43C)[C@@H]2C1` is “Active”; for `C=C1CC[C@]2(C(=O)O[C@@H]3O[C@H](CO[C@@H]4O[C@H](COC(C)=O)[C@@H](O[C@@H]5O[C@@H](C)[C@H](O)[C@@H](O)[C@H]5O)[C@H](O)[C@H]4O)[C@@H](O)[C@H](O)[C@H]3O)CC[C@]3(C)C(=CC[C@@H]4[C@@]5(C)CC[C@H](O[C@@H]6OC[C@H](O)[C@H](O)[C@H]6O[C@@H]6O[C@H](CO)[C@@H](O)[C@H](O)[C@H]6O)C(C)(C)[C@@H]5CC[C@]43C)[C@@H]2C1` it is “Active”; for `C[C@@H]1O[C@@H](O[C@H]2[C@H](O[C@H]3CC[C@@]4(C)[C@@H](CC[C@]5(C)[C@@H]4CC=C4[C@@H]6CC(C)(C)CC[C@]6(C(=O)O[C@@H]6O[C@H](CO[C@@H]7O[C@H](CO)[C@@H](O[C@@H]8O[C@@H](C)[C@H](O)[C@@H](O)[C@H]8O)[C@H](O)[C@H]7O)[C@@H](O)[C@H](O)[C@H]6O)CC[C@]45C)[C@]3(C)CO)OC[C@H](O)[C@@H]2O)[C@H](O)[C@H](O)[C@H]1O` it is “Active”. In the case of `CC(=O)OC[C@H]1O[C@@H](OC[C@H]2O[C@@H](OC(=O)[C@]34CC[C@@](C)(C=O)C[C@H]3C3=CC[C@@H]5[C@@]6(C)CC[C@H](O[C@@H]7OC[C@H](O)[C@H](O)[C@H]7O[C@@H]7O[C@@H](C)[C@H](O)[C@@H](O)[C@H]7O)C(C)(C)[C@@H]6CC[C@@]5(C)[C@]3(C)CC4)[C@H](O)[C@@H](O)[C@@H]2O)[C@H](O)[C@@H](O)[C@@H]1O[C@@H]1O[C@@H](C)[C@H](O)[C@@H](O)[C@H]1O` it was “Active”; in that of `C=C1CC[C@]2(C(=O)O[C@@H]3O[C@H](CO[C@@H]4O[C@H](COC(C)=O)[C@@H](O[C@@H]5O[C@@H](C)[C@H](O)[C@@H](O)[C@H]5O)[C@H](O)[C@H]4O)[C@@H](O)[C@H](O)[C@H]3O)CC[C@]3(C)C(=CC[C@@H]4[C@@]5(C)CC[C@H](O[C@@H]6OC[C@H](O)[C@H](O)[C@H]6O[C@@H]6O[C@@H](C)[C@H](O)[C@@H](O)[C@H]6O)C(C)(C)[C@@H]5CC[C@]43C)[C@@H]2C1`, “Active”; in that of `C[C@@H]1O[C@@H](O[C@H]2[C@H](O)[C@@H](O)[C@H](OC[C@H]3O[C@@H](OC(=O)[C@]45CC[C@@](C)(C=O)C[C@H]4C4=CC[C@@H]6[C@@]7(C)CC[C@H](O[C@@H]8OC[C@H](O)[C@H](O)[C@H]8O)C(C)(C)[C@@H]7CC[C@@]6(C)[C@]4(C)CC5)[C@H](O)[C@@H](O)[C@@H]3O)O[C@@H]2CO)[C@H](O)[C@H](O)[C@H]1O`, “Active”. Consider `C[C@@H]1O[C@@H](O[C@H]2[C@H](O)[C@@H](O)[C@H](OC[C@H]3O[C@@H](OC(=O)[C@]45CCC(C)(C)C[C@H]4C4=CC[C@@H]6[C@@]7(C)CC[C@H](O[C@@H]8OC[C@H](O)[C@H](O[C@@H]9O[C@H](CO)[C@@H](O)[C@H](O)[C@H]9O)[C@H]8O)C(C)(C)[C@@H]7CC[C@@]6(C)[C@]4(C)C[C@@H]5O)[C@H](O)[C@@H](O)[C@@H]3O)O[C@@H]2CO)[C@H](O)[C@H](O)[C@H]1O`, for which the inhibition entry was “Active”.
